ChEMBL document CHEMBL1131628 (J Med Chem, 1998)
“And” between values parts separate entries of the source, which are not always exact repeats. Equal entries are not always repeated.

Legend:
[1] = target: T1, Endothelin-1 receptor (Rattus norvegicus, UniProt P26684); test: Binding affinity for endothelin A receptor by measuring its ability to displace [125I]ET1 from prolactin secreting rat pituitary cells(MMQ); format: cell-based, Pituitary gland cell
T1 sequence (P26684 whole entry): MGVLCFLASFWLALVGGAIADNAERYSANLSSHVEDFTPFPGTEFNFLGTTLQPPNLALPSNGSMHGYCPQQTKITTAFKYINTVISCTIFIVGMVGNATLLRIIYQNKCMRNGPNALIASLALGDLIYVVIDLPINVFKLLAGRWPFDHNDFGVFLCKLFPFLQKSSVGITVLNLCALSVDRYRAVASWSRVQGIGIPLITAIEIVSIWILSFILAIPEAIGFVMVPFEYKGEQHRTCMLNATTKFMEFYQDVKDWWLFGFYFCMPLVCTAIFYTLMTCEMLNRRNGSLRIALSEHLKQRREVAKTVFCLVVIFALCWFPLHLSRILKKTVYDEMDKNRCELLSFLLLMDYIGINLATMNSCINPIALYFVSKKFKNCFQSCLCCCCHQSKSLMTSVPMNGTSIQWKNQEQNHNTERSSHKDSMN

[2] = Pharmacokinetic profile-half life was evaluated in rats upon oral administration; format: ADME, organism-based; conditions: rat, in vivo
Procedure, shortened: (§1)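 Male Sprague-Dawley rats, n = 4 per group, 10 mg/kg iv (jugular slow bolus) or oral gavage, 10 mg/mL in ethanol–propylene glycol–D5W (20:30:50) with 1 equiv NaOH. Tail-vein plasma taken 0.1 (iv only) to 12 h, assayed by HPLC after extraction. AUC by trapezoidal rule extrapolated to infinity; T1/2 from terminal rate constant; F as oral/iv AUC.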

[3] = Bioavailability in rat; format: ADME, organism-based; conditions: in vivo; procedure, shortened: as §1
[4] = target: T2, Endothelin receptor type B (Homo sapiens, UniProt P24530); test: Tested for binding affinity for human Endothelin B receptor by measuring its ability to displace [125I]ET-3 from chinese hamster ovary cells(CHO); format: cell-based
T2 sequence (P24530 whole entry): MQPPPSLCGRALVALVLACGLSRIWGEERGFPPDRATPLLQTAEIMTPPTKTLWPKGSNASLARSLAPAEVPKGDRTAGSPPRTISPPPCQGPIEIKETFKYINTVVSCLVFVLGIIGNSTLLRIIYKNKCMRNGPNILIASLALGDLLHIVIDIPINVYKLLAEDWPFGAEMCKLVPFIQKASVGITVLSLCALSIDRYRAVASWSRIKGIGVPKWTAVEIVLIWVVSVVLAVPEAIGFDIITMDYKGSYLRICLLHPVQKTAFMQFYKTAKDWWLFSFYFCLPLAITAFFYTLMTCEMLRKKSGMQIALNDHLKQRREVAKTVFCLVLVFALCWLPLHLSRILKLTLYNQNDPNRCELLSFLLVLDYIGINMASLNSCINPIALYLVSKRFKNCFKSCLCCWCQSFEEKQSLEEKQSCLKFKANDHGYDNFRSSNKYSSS

[5] = Pharmacokinetic profile Cmax was evaluated in rats; format: ADME, organism-based; conditions: rat, in vivo; procedure, shortened: as §1
[6] = Pharmacokinetic profile-half life was evaluated in rats upon intravenous administration; format: ADME, organism-based; conditions: rat, in vivo; procedure, shortened: as §1
[7] = Pharmacokinetic profile AUC was evaluated in rats; format: ADME, organism-based; set-up: concentration or dose not given beside the values; conditions: rat, in vivo; procedure, shortened: as §1
[8] = target: T3, Endothelin-1 receptor (Homo sapiens, UniProt P25101); test: Tested for binding affinity for human Endothelin A receptor by measuring its ability to displace [125I]ET1 from chinese hamster ovary cells(CHO); format: cell-based
T3 sequence (P25101 whole entry): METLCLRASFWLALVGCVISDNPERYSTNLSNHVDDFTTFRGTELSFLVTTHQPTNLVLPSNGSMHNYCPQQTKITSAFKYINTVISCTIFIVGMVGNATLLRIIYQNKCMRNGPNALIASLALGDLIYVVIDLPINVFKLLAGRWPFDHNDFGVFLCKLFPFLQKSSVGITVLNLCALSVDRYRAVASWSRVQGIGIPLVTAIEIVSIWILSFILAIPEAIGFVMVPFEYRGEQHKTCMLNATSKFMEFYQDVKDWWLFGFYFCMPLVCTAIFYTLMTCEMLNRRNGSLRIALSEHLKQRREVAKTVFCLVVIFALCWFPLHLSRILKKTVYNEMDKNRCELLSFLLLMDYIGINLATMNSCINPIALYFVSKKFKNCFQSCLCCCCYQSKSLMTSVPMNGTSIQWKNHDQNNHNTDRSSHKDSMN

IC50 [1]	Structure (SMILES)	other results
2.5 nM	CCCCN(CCCC)C(=O)CN1C[C@H](c2ccc3c(c2)OCO3)[C@@H](C(=O)O)[C@@H]1CCc1cccn1C	
2.5 nM	CCCCC[C@H]1[C@H](C(=O)O)[C@@H](c2ccc3c(c2)OCO3)CN1CC(=O)N(CCCC)CCCC	
10 nM	CCCCN(CCCC)C(=O)CN1C[C@H](c2ccc3c(c2)OCO3)[C@@H](C(=O)O)[C@@H]1CCC1CCOCC1	
2 nM	CCCCN(CCCC)C(=O)CN1C[C@H](c2ccc3c(c2)OCO3)[C@@H](C(=O)O)[C@@H]1CCN1CCCCC1=O	
0.38 nM and 0.72 nM	CCCCN(CCCC)C(=O)CN1C[C@H](c2ccc3c(c2)OCO3)[C@@H](C(=O)O)[C@@H]1CCc1ccccn1	half-life [2]: 8.8 h; bioavailability [3]: 21.1%; IC50 [4]: 32000 nM; Cmax [5]: 580 ng/mL; half-life [6]: 2.8 h; AUC [7]: 780 ng·h/mL; IC50 [8]: 0.29 nM
0.41 nM	C/C=C\C(C)(C)C[C@H]1[C@H](C(=O)O)[C@@H](c2cc(OC)c3c(c2)OCO3)CN1CC(=O)N(CCCC)CCCC	half-life [2]: 3.94 h; bioavailability [3]: 27.8%; IC50 [4]: 39700 nM; Cmax [5]: 660 ng/mL; half-life [6]: 1.5 h; AUC [7]: 2090 ng·h/mL; IC50 [8]: 0.29 nM
0.42 nM	CCCCN(CCCC)C(=O)CN1C[C@H](c2ccc3c(c2)OCO3)[C@@H](C(=O)O)[C@@H]1CCN1CCCC1=O	bioavailability [3]: 0.3%; IC50 [4]: 18000 nM; Cmax [5]: 16 ng/mL; half-life [6]: 1.4 h; AUC [7]: 9 ng·h/mL; IC50 [8]: 0.17 nM
9.9 nM	C=CCCC[C@H]1[C@H](C(=O)O)[C@@H](c2ccc3c(c2)OCO3)CN1CC(=O)N(CCCC)CCCC	
2.2 nM	CCCCN(CCCC)C(=O)CN1C[C@H](c2ccc3c(c2)OCO3)[C@@H](C(=O)O)[C@@H]1CCn1ccccc1=O	
3.3 nM	C/C=C(\C)CC[C@H]1[C@H](C(=O)O)[C@@H](c2ccc3c(c2)OCO3)CN1CC(=O)N(CCCC)CCCC	
6 nM	CCCCN(CCCC)C(=O)CN1C[C@H](c2ccc3c(c2)OCO3)[C@@H](C(=O)O)[C@@H]1CC(CCC)CCC	
4.8 nM	C/C=C/CC[C@H]1[C@H](C(=O)O)[C@@H](c2ccc3c(c2)OCO3)CN1CC(=O)N(CCCC)CCCC	
1.4 nM	CCCCN(CCCC)C(=O)CN1C[C@H](c2ccc3c(c2)OCO3)[C@@H](C(=O)O)[C@@H]1CC(C)(C)C1OCCO1	
4 nM	CCCCN(CCCC)C(=O)CN1C[C@H](c2ccc3c(c2)OCO3)[C@@H](C(=O)O)[C@@H]1CCCCC(F)(F)F	
3 nM	CCCCN(CCCC)C(=O)CN1C[C@H](c2ccc3c(c2)OCO3)[C@@H](C(=O)O)[C@@H]1CC(C)CCC (some centres not stated)	
22 nM	CCCCN(CCCC)C(=O)CN1C[C@H](c2ccc3c(c2)OCO3)[C@@H](C(=O)O)[C@@H]1CCC(CC)CC	
3.3 nM	CCCCN(CCCC)C(=O)CN1C[C@H](c2ccc3c(c2)OCO3)[C@@H](C(=O)O)[C@@H]1CCC1OCCCO1	
2.7 nM	CCCCN(CCCC)C(=O)CN1C[C@H](c2ccc3c(c2)OCO3)[C@@H](C(=O)O)[C@@H]1CCc1ccco1	
1.05 nM	CCCCN(CCCC)C(=O)CN1C[C@H](c2ccc3c(c2)OCO3)[C@@H](C(=O)O)[C@@H]1CCc1nc(C)c(C)o1	
1.3 nM	CCCCN(CCCC)C(=O)CN1C[C@H](c2ccc3c(c2)OCO3)[C@@H](C(=O)O)[C@@H]1CCC=C(C)C	
13 nM	CCCCN(CCCC)C(=O)CN1C[C@H](c2ccc3c(c2)OCO3)[C@@H](C(=O)O)[C@@H]1CCC1OC(C)C(C)O1 (some centres not stated)	
1.8 nM	CCCCN(CCCC)C(=O)CN1C[C@H](c2ccc3c(c2)OCO3)[C@@H](C(=O)O)[C@@H]1CCC1CCCCO1 (some centres not stated)	
